pEC50, pIC50: −log10 of the molar value. Active and inactive are the calls of the source. The rule behind the calls is not given here.
Assays:
Histone deacetylase 2 [1] = biological target: T1, Histone deacetylase 2 (Homo sapiens, UniProt Q92769); assay: Inhibition of full length recombinant human C-terminal FLAG/His-tagged HDAC2 expressed in baculovirus expression system using Boc-Lys(acetyl)-AMC as substrate preincubated for 1 hr followed by substrate addition measured after 2 hrs by fluorescence assay
Procedure, shortened: (§1)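 Recombinant HDAC incubated with serial compound dilutions at 30 °C for 1 h. Reaction run 2 h at 30 °C, stopped with developer containing trypsin and TSA. Fluorescence read after 30 min at 360/460 nm. Inhibition relative to control wells; IC50 from variable-slope fit.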

[2] = biological target: T2, Protein deacetylase HDAC6 (Homo sapiens, UniProt Q9UBN7); assay: Inhibition of HDAC6 (unknown origin) using Boc-Lys(acetyl)-AMC as substrate preincubated for 1 hr followed by substrate addition measured after 2 hrs by fluorescence assay; procedure, shortened: as §1
T2 sequence (Q9UBN7 whole entry): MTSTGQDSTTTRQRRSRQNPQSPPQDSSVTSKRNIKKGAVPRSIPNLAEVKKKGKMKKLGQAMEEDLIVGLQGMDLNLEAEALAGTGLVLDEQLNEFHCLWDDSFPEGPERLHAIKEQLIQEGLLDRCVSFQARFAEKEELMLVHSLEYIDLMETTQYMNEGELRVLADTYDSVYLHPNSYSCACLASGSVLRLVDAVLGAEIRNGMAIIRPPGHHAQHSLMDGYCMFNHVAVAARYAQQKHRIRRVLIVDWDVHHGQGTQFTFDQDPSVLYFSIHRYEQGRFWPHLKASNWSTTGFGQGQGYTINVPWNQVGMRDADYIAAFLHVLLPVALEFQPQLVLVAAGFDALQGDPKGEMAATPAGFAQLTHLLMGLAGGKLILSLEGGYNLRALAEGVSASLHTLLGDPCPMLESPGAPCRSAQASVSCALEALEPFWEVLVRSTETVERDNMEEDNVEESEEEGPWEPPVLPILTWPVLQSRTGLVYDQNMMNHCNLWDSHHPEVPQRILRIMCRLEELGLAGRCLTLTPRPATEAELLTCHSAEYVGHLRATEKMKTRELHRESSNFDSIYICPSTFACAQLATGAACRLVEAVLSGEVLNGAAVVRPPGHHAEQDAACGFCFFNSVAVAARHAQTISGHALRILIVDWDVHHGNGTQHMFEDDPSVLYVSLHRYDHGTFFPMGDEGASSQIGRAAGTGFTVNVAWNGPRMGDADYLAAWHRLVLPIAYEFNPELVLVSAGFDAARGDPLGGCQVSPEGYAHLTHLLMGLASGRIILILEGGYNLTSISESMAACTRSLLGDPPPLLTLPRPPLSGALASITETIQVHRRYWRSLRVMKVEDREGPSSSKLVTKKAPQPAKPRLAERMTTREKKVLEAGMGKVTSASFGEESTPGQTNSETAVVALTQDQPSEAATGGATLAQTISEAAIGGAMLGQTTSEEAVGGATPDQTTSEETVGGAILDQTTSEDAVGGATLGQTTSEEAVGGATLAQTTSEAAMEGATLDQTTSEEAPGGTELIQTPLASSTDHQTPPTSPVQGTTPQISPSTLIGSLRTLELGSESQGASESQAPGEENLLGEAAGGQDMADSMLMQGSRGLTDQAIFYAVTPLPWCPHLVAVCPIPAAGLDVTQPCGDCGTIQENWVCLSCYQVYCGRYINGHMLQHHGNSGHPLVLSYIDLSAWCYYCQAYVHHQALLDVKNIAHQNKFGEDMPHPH

Histone deacetylase 1 [3] = biological target: T3, Histone deacetylase 1 (Homo sapiens, UniProt Q13547); assay: Inhibition of full length recombinant human C-terminal FLAG/His-tagged HDAC1 expressed in baculovirus expression system using Boc-Lys(acetyl)-AMC as substrate preincubated for 1 hr followed by substrate addition measured after 2 hrs by fluorescence assay; procedure, shortened: as §1
[4] = biological target: T4, Histone deacetylase 3/Nuclear receptor corepressor 2 (HDAC3/NCoR2) (Homo sapiens, UniProt O15379); assay: (§2) Inhibition of full length recombinant human C-terminal His-tagged HDAC3/N-terminal GST-tagged NCOR2 co-expressed in baculovirus expression system using Boc-Lys(acetyl)-AMC as substrate preincubated for 1 hr followed by substrate addition measured after 2 hrs by fluorescence assay; procedure, shortened: as §1
MV4-11 [5] = assay: Antiproliferative activity against human MV4-11 cells after 48 hrs by CellTiter-Blue assay; format: functional, cell-based; conditions: MV4-11, 48 h
Histone deacetylase 1 [6] = biological target: T3, Histone deacetylase 1; assay: Inhibition of full length recombinant human C-terminal FLAG/His-tagged HDAC1 expressed in baculovirus expression system using Boc-Lys(acetyl)-AMC as substrate preincubated for 15 mins followed by substrate addition measured after 2 hrs by fluorescence assay
Procedure, shortened: (§3)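 Recombinant HDAC1 was preincubated with serially diluted inhibitor at 30 °C for the stated time. Boc-Lys(acetyl)-AMC was then added and the reaction ran 2 h at 30 °C. It was stopped with a trypsin/trichostatin A developer, and fluorescence was read 30 min later (ex 360/em 460 nm). Inhibition was taken relative to control wells, and IC50 came from a variable-slope log(inhibitor)–normalized response fit.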

Histone deacetylase 1 [7] = biological target: T3, Histone deacetylase 1; assay: Inhibition of full length recombinant human C-terminal FLAG/His-tagged HDAC1 expressed in baculovirus expression system using Boc-Lys(acetyl)-AMC as substrate preincubated for 60 mins followed by substrate addition measured after 2 hrs by fluorescence assay; procedure, shortened: as §3
Histone deacetylase 2 [8] = biological target: T1, Histone deacetylase 2; assay: Inhibition of full length recombinant human C-terminal FLAG/His-tagged HDAC2 expressed in baculovirus expression system using Boc-Lys(acetyl)-AMC as substrate preincubated for 90 mins followed by substrate addition measured after 2 hrs by fluorescence assay
Procedure, shortened: (§4)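 Recombinant HDAC2 preincubated with serial compound dilutions at 30 °C for 15, 30, 60 or 90 min. Boc-Lys(acetyl)-AMC added and reaction run 2 h at 30 °C, then stopped with trypsin/TSA developer. Fluorescence read at 360/460 nm; IC50 from variable-slope fit of control-normalized inhibition.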

Histone deacetylase 2 [9] = biological target: T1, Histone deacetylase 2; assay: Inhibition of full length recombinant human C-terminal FLAG/His-tagged HDAC2 expressed in baculovirus expression system using Boc-Lys(acetyl)-AMC as substrate preincubated for 15 mins followed by substrate addition measured after 2 hrs by fluorescence assay; procedure, shortened: as §4
Histone deacetylase 2 [10] = biological target: T1, Histone deacetylase 2; assay: Inhibition of full length recombinant human C-terminal FLAG/His-tagged HDAC2 expressed in baculovirus expression system using Boc-Lys(acetyl)-AMC as substrate preincubated for 30 mins followed by substrate addition measured after 2 hrs by fluorescence assay; procedure, shortened: as §4
Histone deacetylase 1 [11] = biological target: T3, Histone deacetylase 1; assay: Inhibition of full length recombinant human C-terminal FLAG/His-tagged HDAC1 expressed in baculovirus expression system using Boc-Lys(acetyl)-AMC as substrate preincubated for 90 mins followed by substrate addition measured after 2 hrs by fluorescence assay; procedure, shortened: as §3
[12] = biological target: Histone deacetylase 3/Nuclear receptor corepressor 2 (HDAC3/NCoR2) (Homo sapiens) (UniProt O15379+Q9Y618); assay: as §2, with “Mixed-type inhibition” for “Inhibition”, “2 hrs” for “1 hr”, “Lineweaver-Burk plot analysis” for “fluorescence assay”
Procedure, shortened: (§5)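 Recombinant human HDAC2 or HDAC3 incubated 2 h at 30 °C with inhibitor at several concentrations in HDAC buffer. Serially diluted Boc-Lys(acetyl)-AMC added for 2 h, then quenched with 5 mg/mL trypsin and 1 μM TSA. Fluorescence read at 360/460 nm. Vmax and Km from Michaelis–Menten fits, shown as Lineweaver–Burk plots.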

Histone deacetylase 2 [13] = biological target: T1, Histone deacetylase 2; assay: Inhibition of full length recombinant human C-terminal FLAG/His-tagged HDAC2 expressed in baculovirus expression system using Boc-Lys(acetyl)-AMC as substrate preincubated for 60 mins followed by substrate addition measured after 2 hrs by fluorescence assay; procedure, shortened: as §4
Histone deacetylase 2 [14] = biological target: T1, Histone deacetylase 2; assay: Mixed-type inhibition of full length recombinant human C-terminal FLAG/His-tagged HDAC2 expressed in baculovirus expression system using Boc-Lys(acetyl)-AMC as substrate preincubated for 2 hrs followed by substrate addition measured after 2 hrs by Lineweaver-Burk plot analysis; procedure, shortened: as §5
[15] = biological target: T4, Histone deacetylase 3/Nuclear receptor corepressor 2 (HDAC3/NCoR2); assay: Inhibition of full length recombinant human C-terminal His-tagged HDAC3/N-terminal GST-tagged NCOR2 co-expressed in baculovirus expression system using Boc-Lys(acetyl)-AMC as substrate preincubated for 15 mins followed by substrate addition measured after 2 hrs by fluorescence assay
[16] = biological target: T4, Histone deacetylase 3/Nuclear receptor corepressor 2 (HDAC3/NCoR2); assay: Inhibition of full length recombinant human C-terminal His-tagged HDAC3/N-terminal GST-tagged NCOR2 co-expressed in baculovirus expression system using Boc-Lys(acetyl)-AMC as substrate preincubated for 30 mins followed by substrate addition measured after 2 hrs by fluorescence assay
Histone deacetylase 1 [17] = biological target: T3, Histone deacetylase 1; assay: Inhibition of full length recombinant human C-terminal FLAG/His-tagged HDAC1 expressed in baculovirus expression system using Boc-Lys(acetyl)-AMC as substrate preincubated for 30 mins followed by substrate addition measured after 2 hrs by fluorescence assay
[18] = biological target: T4, Histone deacetylase 3/Nuclear receptor corepressor 2 (HDAC3/NCoR2); assay: Inhibition of full length recombinant human C-terminal His-tagged HDAC3/N-terminal GST-tagged NCOR2 co-expressed in baculovirus expression system using Boc-Lys(acetyl)-AMC as substrate preincubated for 90 mins followed by substrate addition measured after 2 hrs by fluorescence assay
[19] = biological target: T4, Histone deacetylase 3/Nuclear receptor corepressor 2 (HDAC3/NCoR2); assay: Inhibition of full length recombinant human C-terminal His-tagged HDAC3/N-terminal GST-tagged NCOR2 co-expressed in baculovirus expression system using Boc-Lys(acetyl)-AMC as substrate preincubated for 60 mins followed by substrate addition measured after 2 hrs by fluorescence assay
MV4-11 [20] = assay: Downregulation of HDAC6 protein expression in human MV4-11 cells at 5 uM after 24 hrs by Western blot analysis; format: functional, cell-based
Procedure, shortened: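 MV4-11 cells treated 24 h at 0.25, 0.5, 1 and 2 μM, with 5 μM SAHA as reference. RIPA lysates normalized by BCA, run on 4–12% Bis-Tris gels, probed with primary antibodies at 1/1000 overnight at 4 °C. HDAC6 and acetylated histones/tubulin detected; actin as loading control. Representative of n = 2.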

T3 sequence (Q13547 whole entry): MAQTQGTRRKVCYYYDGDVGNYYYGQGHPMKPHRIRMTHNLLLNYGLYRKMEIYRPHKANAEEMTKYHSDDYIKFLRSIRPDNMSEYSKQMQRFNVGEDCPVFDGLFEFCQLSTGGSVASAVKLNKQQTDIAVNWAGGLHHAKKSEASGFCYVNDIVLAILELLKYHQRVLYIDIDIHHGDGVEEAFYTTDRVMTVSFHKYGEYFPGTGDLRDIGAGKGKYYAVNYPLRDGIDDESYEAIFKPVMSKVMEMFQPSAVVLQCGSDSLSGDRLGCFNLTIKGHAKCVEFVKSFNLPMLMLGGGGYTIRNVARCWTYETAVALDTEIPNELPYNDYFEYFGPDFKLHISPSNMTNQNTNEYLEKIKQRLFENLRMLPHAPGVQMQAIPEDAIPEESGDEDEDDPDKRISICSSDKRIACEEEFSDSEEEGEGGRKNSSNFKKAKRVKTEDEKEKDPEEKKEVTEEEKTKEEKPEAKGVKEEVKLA
T4 sequence (O15379 whole entry): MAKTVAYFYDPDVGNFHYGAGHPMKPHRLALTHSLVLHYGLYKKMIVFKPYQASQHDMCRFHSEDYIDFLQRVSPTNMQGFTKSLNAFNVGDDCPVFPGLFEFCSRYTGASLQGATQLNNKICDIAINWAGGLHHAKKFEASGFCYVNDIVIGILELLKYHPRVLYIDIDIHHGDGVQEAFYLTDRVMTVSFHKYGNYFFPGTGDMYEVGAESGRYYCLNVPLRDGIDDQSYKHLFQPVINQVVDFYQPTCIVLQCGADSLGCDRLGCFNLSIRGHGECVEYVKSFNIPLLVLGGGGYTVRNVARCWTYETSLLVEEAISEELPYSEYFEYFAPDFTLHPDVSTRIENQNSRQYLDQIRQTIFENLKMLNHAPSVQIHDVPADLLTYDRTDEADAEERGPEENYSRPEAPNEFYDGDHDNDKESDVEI
T4 sequence (Q9Y618 whole entry, further chain): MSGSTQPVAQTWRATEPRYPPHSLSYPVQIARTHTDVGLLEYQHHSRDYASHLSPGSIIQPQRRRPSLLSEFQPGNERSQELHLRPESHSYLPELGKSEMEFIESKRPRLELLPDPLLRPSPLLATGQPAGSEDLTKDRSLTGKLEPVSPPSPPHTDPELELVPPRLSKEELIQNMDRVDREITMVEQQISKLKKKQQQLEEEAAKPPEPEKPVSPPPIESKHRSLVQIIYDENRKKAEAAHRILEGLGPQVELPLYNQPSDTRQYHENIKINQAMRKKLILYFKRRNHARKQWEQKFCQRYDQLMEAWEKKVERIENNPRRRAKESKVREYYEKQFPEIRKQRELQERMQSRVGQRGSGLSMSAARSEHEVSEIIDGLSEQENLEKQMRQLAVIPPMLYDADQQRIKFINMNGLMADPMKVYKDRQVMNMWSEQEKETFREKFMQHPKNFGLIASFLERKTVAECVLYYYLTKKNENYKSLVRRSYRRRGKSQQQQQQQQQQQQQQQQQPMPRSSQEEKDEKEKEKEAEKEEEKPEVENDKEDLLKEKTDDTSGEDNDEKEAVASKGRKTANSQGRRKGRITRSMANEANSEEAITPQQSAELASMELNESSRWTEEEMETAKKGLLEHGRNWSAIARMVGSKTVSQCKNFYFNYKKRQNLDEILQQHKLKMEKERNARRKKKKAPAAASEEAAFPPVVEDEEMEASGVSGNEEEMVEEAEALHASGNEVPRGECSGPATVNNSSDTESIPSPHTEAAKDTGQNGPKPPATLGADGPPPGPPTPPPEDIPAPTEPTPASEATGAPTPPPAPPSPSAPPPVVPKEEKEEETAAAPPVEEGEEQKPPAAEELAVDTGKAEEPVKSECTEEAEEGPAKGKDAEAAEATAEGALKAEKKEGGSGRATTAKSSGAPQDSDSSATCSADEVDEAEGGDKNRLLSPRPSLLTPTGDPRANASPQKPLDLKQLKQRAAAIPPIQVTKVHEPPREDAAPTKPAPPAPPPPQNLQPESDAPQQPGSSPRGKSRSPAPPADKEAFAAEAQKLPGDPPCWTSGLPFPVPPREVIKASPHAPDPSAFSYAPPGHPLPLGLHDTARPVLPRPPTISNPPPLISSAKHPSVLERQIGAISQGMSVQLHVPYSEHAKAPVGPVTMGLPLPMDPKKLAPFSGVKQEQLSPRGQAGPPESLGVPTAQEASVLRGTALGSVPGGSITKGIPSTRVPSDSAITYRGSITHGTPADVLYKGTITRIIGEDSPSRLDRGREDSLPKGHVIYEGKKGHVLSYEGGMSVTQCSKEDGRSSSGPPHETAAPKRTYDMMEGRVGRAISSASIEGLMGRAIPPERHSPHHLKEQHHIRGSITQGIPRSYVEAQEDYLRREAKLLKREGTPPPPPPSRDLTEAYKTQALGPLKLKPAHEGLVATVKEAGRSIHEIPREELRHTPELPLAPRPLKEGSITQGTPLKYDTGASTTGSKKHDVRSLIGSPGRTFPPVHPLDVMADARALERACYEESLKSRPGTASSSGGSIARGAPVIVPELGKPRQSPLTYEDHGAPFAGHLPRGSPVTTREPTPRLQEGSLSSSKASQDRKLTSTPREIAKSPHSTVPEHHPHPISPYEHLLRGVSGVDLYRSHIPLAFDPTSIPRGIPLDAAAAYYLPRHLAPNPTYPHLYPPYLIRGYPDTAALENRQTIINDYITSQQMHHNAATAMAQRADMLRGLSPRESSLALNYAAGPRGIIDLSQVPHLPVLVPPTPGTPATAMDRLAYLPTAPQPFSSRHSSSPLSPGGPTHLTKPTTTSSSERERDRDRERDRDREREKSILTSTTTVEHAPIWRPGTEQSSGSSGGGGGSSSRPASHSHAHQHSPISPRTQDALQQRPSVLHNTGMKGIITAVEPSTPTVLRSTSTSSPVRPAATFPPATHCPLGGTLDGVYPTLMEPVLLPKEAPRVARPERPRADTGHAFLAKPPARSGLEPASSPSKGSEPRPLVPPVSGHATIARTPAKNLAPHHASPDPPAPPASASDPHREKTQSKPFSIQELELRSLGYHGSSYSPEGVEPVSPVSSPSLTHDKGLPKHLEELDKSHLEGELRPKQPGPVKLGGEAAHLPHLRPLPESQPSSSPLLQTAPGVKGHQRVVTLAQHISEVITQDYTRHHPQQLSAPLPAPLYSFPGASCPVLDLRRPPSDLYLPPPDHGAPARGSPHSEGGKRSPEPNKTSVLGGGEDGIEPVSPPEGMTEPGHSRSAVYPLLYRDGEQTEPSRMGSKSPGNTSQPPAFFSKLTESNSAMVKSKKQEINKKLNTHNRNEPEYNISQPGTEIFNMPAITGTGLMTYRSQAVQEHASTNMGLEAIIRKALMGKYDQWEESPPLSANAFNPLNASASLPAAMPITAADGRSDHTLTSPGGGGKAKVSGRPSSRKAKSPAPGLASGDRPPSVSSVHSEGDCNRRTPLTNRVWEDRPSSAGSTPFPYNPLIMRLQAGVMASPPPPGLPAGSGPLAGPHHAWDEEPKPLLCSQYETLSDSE
T1 sequence (Q92769 whole entry): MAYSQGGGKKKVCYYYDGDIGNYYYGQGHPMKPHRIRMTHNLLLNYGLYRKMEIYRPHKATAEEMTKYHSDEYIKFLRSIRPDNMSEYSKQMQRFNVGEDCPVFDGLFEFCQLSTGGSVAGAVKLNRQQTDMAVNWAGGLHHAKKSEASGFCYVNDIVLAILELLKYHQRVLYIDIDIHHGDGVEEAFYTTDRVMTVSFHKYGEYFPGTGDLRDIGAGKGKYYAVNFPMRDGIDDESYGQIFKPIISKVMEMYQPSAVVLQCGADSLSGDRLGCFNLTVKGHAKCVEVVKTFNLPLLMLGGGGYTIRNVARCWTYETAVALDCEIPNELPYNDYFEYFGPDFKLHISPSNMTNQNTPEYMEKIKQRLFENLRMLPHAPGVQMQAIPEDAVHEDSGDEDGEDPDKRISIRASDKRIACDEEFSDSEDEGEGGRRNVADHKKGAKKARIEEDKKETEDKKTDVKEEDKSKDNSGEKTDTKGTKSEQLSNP

SMILES | pIC50 (Histone deacetylase 2 [1]) | pIC50 [2] | pIC50 (Histone deacetylase 1 [3]) | pIC50 [4] | also measured
COc1ccc(C(=O)N[C@@H](Cc2c[nH]c3ccccc23)C(=O)NCc2ccc(C(=O)NNc3ccccc3)cc2)cc1 | < 5.30 | < 4.00 | < 5.30 | < 5.30 | pEC50 (MV4-11 [5]): < 4.70
CCCNNC(=O)c1ccc(CNC(=O)[C@H](Cc2c[nH]c3ccccc23)NC(=O)c2ccc(OC)cc2)cc1 | 6.54 | < 4.00 | 7.20 |  | pIC50 (Histone deacetylase 1 [6]): 7.04; pIC50 (Histone deacetylase 1 [7]): 7.30; pIC50 (Histone deacetylase 2 [8]): 6.71; pIC50 (Histone deacetylase 2 [9]): 6.37; pIC50 (Histone deacetylase 2 [10]): 6.44; pIC50 (Histone deacetylase 1 [11]): 7.48; inhibition [12]: Active; pIC50 (Histone deacetylase 2 [13]): 6.59; inhibition (Histone deacetylase 2 [14]): Active
CCCCCNNC(=O)c1ccc(CNC(=O)[C@H](Cc2c[nH]c3ccccc23)NC(=O)c2ccc(OC)cc2)cc1 | 6.48 | < 4.00 | 7.53 | 7.96 | 
COc1ccc(C(=O)N[C@@H](Cc2c[nH]c3ccccc23)C(=O)NCc2ccc(C(=O)Nc3ccccc3N)cc2)cc1 |  | < 4.00 |  |  | pIC50 (Histone deacetylase 1 [6]): 7.00; pIC50 [15]: 6.03; pIC50 (Histone deacetylase 1 [7]): 7.30; pIC50 (Histone deacetylase 2 [8]): 6.92; pIC50 (Histone deacetylase 2 [9]): 6.46; pIC50 [16]: 6.36; pIC50 (Histone deacetylase 1 [17]): 7.19; pIC50 [18]: 6.87; pIC50 (Histone deacetylase 2 [10]): 6.60; pIC50 (Histone deacetylase 1 [11]): 7.46; inhibition [12]: Active; pIC50 (Histone deacetylase 2 [13]): 6.77; inhibition (Histone deacetylase 2 [14]): Active; pIC50 [19]: 6.74
O=C(CCCCCCC(=O)Nc1ccccc1)NO |  |  |  |  | Activity (MV4-11 [20]): Active
COc1ccc(C(=O)N[C@@H](Cc2c[nH]c3ccccc23)C(=O)NCc2ccc(C(=O)NNC3CCCC3)cc2)cc1 | < 5.30 | < 4.00 | < 5.30 | < 5.30 | pEC50 (MV4-11 [5]): < 4.70

Now from value to compound, other results behind:

pIC50 (Histone deacetylase 2 [1]) | pIC50 [2] | pIC50 (Histone deacetylase 1 [3]) | pIC50 [4] | SMILES | also measured
6.71 | < 4.00 | 7.27 | 7.78 | CCCCNNC(=O)c1ccc(CNC(=O)[C@H](Cc2c[nH]c3ccccc23)NC(=O)c2ccc(OC)cc2)cc1 | 
6.70 | < 4.00 | 7.28 | 7.92 | CCCNNC(=O)CCCCCCCNC(=O)[C@H](Cc1c[nH]c2ccccc12)NC(=O)c1ccc(OC)cc1 | 
6.55 | < 4.00 | 7.54 | 8.55 | CCCNNC(=O)/C=C/c1ccc(OC[C@H](Cc2c[nH]c3ccccc23)NC(=O)c2ccc(OC)cc2)cc1 | pEC50 (MV4-11 [5]): 6.61
7.05 | 6.41 | 7.02 | 7.46 | CCNNC(=O)c1ccc(CNC(=O)[C@H](Cc2c[nH]c3ccccc23)NC(=O)c2ccc(OC)cc2)cc1 | 
6.72 | < 4.00 | 7.04 | 8.28 | CCCNNC(=O)CCCCCCNC(=O)[C@H](Cc1c[nH]c2ccccc12)NC(=O)c1ccc(OC)cc1 | 
6.68 | < 4.00 | 7.10 | 7.91 | CCCNNC(=O)CCCCCNC(=O)[C@H](Cc1c[nH]c2ccccc12)NC(=O)c1ccc(OC)cc1 | 

From ChEMBL document CHEMBL4020839, “Class I HDAC Inhibitors Display Different Antitumor Mechanism in Leukemia and Prostatic Cancer Cells Depending on Their p53 Status” (J Med Chem, 2018)
